What was measured:
Canis familiaris [1] = species: Canis familiaris; assay: Positive inotropic in the isolated papillary muscle of the dog.; type: functional, Canis lupus familiaris
Method in brief: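 Right ventricular anterior papillary muscle with septum, from mongrel dogs (7–12 kg, pentobarbital 30 mg/kg iv). It was perfused at about 100 mmHg via the septal artery with blood from a heparinized donor dog and paced at 120/min (1 ms pulses, about 1.5× threshold). Isometric tension was recorded. Saline solutions were injected intra-arterially, with amrinone as reference. ED15 (15% rise in developed tension) was taken from log dose-response curves. Results are mean ± SEM (n = 7) or mean ± range (n = 2).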

Canis familiaris [2] = assay: Inotropic activity determined by evaluating the % change in contractile force (CF) of right ventricle at a dose of 100 ug/kg administered intravenously […]; type: functional, Canis lupus familiaris, Heart right ventricle
Method in brief: (§1)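 Mongrel dogs of either sex, 7–15 kg, anesthetized with sodium pentobarbital (30 mg/kg iv), open-chest, intubated and ventilated on room air. Compounds given intravenously. A femoral artery catheter with pressure transducer recorded SBP and DBP. dP/dtmax, right ventricular contractile force, cardiac output and heart rate were also recorded, as % change at each iv dose.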

Canis familiaris [3] = assay: Inotropic activity determined by evaluating the % change in Heart Rate (HR) at a dose of 100 ug/kg administered intravenously […]; type: functional, Canis lupus familiaris; method in brief: as §1
Canis familiaris [4] = assay: Inotropic activity determined by evaluating the % change in Heart Rate (HR) at a dose of 300 ug/kg administered intravenously […]; type: functional, Canis lupus familiaris, Muscle tissue; method in brief: as §1
Canis familiaris [5] = assay: Inotropic activity determined by evaluating the % change in Cardiac out put (CO)at a dose of 300 ug/kg administered intravenously […]; type: functional, Canis lupus familiaris; method in brief: as §1
Canis familiaris [6] = assay: Inotropic activity determined by evaluating the % change in Diastolic Blood Pressure (DBP) at a dose of 100 ug/kg administered intravenously […]; type: functional, Canis lupus familiaris; method in brief: as §1
Canis familiaris [7] = assay: Inotropic activity determined by evaluating the % change in Diastolic Blood Pressure (DBP) at a dose of 300 ug/kg administered intravenously […]; type: functional, Canis lupus familiaris; method in brief: as §1
Canis familiaris [8] = species: Canis familiaris; assay: Positive inotropic activity determined in the […](that produced 30% increase in dose- response curves [dP/dt(max)]); type: functional; details: Canis lupus familiaris
Method in brief: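 In the anesthetized open-chest dog (mongrel, 7–15 kg, pentobarbital 30 mg/kg iv, ventilated on room air), compounds were given intravenously and LV dP/dtmax was recorded. The dose giving a 30% rise in dP/dtmax was read from the dose-response curves. Results are mean ± SEM (n = 3) or mean ± range (n = 2).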

Canis familiaris [9] = assay: Inotropic activity determined by evaluating the % change in Systolic Blood Pressure (SBP) at a dose of 100 ug/kg administered intravenously […]; type: functional, Canis lupus familiaris, Muscle tissue; method in brief: as §1
Canis familiaris [10] = assay: Inotropic activity determined by evaluating the % change in contractile force (CF) of right ventricle at a dose of 300 ug/kg administered intravenously […]; type: functional, Canis lupus familiaris, Heart right ventricle; method in brief: as §1
Canis familiaris [11] = assay: Inotropic activity determined by evaluating the % change in Cardiac out put (CO)at a dose of 100 ug/kg administered intravenously […]; type: functional, Canis lupus familiaris; method in brief: as §1
Canis familiaris [12] = assay: Inotropic activity determined by evaluating the maximum rate of rise in left ventricular pressure at a dose of 100 ug/kg administered intravenously […]; type: functional, Canis lupus familiaris, Muscle tissue; method in brief: as §1
Canis familiaris [13] = assay: Inotropic activity determined by evaluating the maximum rate of rise in left ventricular pressure at a dose of 300 ug/kg administered intravenously […]; type: functional, Canis lupus familiaris, Muscle tissue; method in brief: as §1
Canis familiaris [14] = assay: Inotropic activity determined by evaluating the % change in Systolic Blood Pressure (SBP) at a dose of 300 ug/kg administered intravenously […]; type: functional, Canis lupus familiaris, Muscle tissue; method in brief: as §1
Canis familiaris [15] = assay: Inotropic activity determined by evaluating the % change in Diastolic Blood Pressure (DBP) at a dose of 30 ug/kg administered intravenously […]; type: functional, Canis lupus familiaris; method in brief: as §1
Canis familiaris [16] = assay: Inotropic activity determined by evaluating the % change in Heart Rate (HR) at a dose of 30 ug/kg administered intravenously […]; type: functional, Canis lupus familiaris; method in brief: as §1
Canis familiaris [17] = assay: Inotropic activity determined by evaluating the % change in Cardiac out put (CO)at a dose of 30 ug/kg administered intravenously […]; type: functional, Canis lupus familiaris; method in brief: as §1
Canis familiaris [18] = assay: Inotropic activity determined by evaluating the % change in contractile force (CF) of right ventricle at a dose of 30 ug/kg administered intravenously […]; type: functional, Canis lupus familiaris, Heart right ventricle; method in brief: as §1
Canis familiaris [19] = assay: Inotropic activity determined by evaluating the maximum rate of rise in left ventricular pressure at a dose of 30 ug/kg administered intravenously […]; type: functional, Canis lupus familiaris, Muscle tissue; method in brief: as §1
Canis familiaris [20] = assay: Inotropic activity determined by evaluating the % change in Systolic Blood Pressure (SBP) at a dose of 30 ug/kg administered intravenously […]; type: functional, Canis lupus familiaris, Muscle tissue; method in brief: as §1
Canis familiaris [21] = assay: Inotropic activity determined by evaluating the % change in contractile force (CF) of right ventricle at a dose of 10 ug/kg administered intravenously […]; type: functional, Canis lupus familiaris, Heart right ventricle; method in brief: as §1
Canis familiaris [22] = assay: Inotropic activity determined by evaluating the % change in Heart Rate (HR) at a dose of 10 ug/kg administered intravenously […]; type: functional, Canis lupus familiaris; method in brief: as §1
Canis familiaris [23] = assay: Inotropic activity determined by evaluating the % change in Cardiac out put (CO)at a dose of 10 ug/kg administered intravenously […]; type: functional, Canis lupus familiaris; method in brief: as §1
Canis familiaris [24] = assay: Inotropic activity determined by evaluating the % change in Diastolic Blood Pressure (DBP) at a dose of 10 ug/kg administered intravenously […]; type: functional, Canis lupus familiaris; method in brief: as §1
Canis familiaris [25] = assay: Inotropic activity determined by evaluating the % change in Systolic Blood Pressure (SBP) at a dose of 10 ug/kg administered intravenously […]; type: functional, Canis lupus familiaris; method in brief: as §1
Canis familiaris [26] = assay: Inotropic activity determined by evaluating the maximum rate of rise in left ventricular pressure at a dose of 10 ug/kg administered intravenously […]; type: functional, Canis lupus familiaris, Muscle tissue; method in brief: as §1

Structure (SMILES) | ED15 (Canis familiaris [1]) [µg] | Change of CF (Canis familiaris [2]) [%] | Change of HR (Canis familiaris [3]) [%] | Change of DBP (Canis familiaris [6]) [%] | ED30 (Canis familiaris [8]) [mg/kg] | Change of SBP (Canis familiaris [9]) [%] | Change of CO (Canis familiaris [11]) [%] | dP/dt (Canis familiaris [12]) [%] | Change of DBP (Canis familiaris [15]) [%] | Change of HR (Canis familiaris [16]) [%] | Change of CO (Canis familiaris [17]) [%] | Change of CF (Canis familiaris [18]) [%] | dP/dt (Canis familiaris [19]) [%] | Change of SBP (Canis familiaris [20]) [%] | further results
Cl.O=C1CCC(c2ccc(Nc3ccnc4ccccc34)cc2)=NN1 | >300 | – | – | – | – | – | – | – | – | – | – | – | – | – | –
CCC1CC(=O)NN=C1c1ccc(Nc2ccncc2)cc1.Cl (stereo unspecified) | 23 | 23.7 | 12 | -15.1 | 0.256 | -8.8 | 15.2 | 20.4 | – | – | – | – | – | – | Change of HR (Canis familiaris [4]): 22.5%; Change of CO (Canis familiaris [5]): 19.2%; Change of DBP (Canis familiaris [7]): -18.3%; Change of CF (Canis familiaris [10]): 35.7%; dP/dt (Canis familiaris [13]): 34.8%; Change of SBP (Canis familiaris [14]): -11.1%
CC1CC(=O)NN=C1c1ccc(N(C)c2ccncc2)cc1.Cl (stereo unspecified) | 18.5 | 41.2 | 22.8 | -13.9 | > 0.1 | -5.5 | 13.3 | 27.5 | -3.2 | 2.6 | 8.9 | 13 | 11 | -0.6 | –
Cl.Oc1ccc(-c2ccc(Nc3ccncc3)cc2)nn1 | 50 | 33.7 | 4.2 | -27.6 | 0.022 | -22.3 | 7.7 | 57.1 | -20 | 2.4 | 5.4 | 19.9 | 39.6 | -11.9 | Change of CF (Canis familiaris [21]): 11%; Change of HR (Canis familiaris [22]): 1.3%; Change of CO (Canis familiaris [23]): 1.6%; Change of DBP (Canis familiaris [24]): -7.5%; Change of SBP (Canis familiaris [25]): -3.6%; dP/dt (Canis familiaris [26]): 20.2%
CN(c1ccc(C2=NNC(=O)CC2)cc1)c1ccccn1.Cl | 5.6 | 37.7 | 9.5 | -17.8 | > 0.1 | -10.5 | 18.7 | 32.5 | -9.6 | 4.5 | 13.2 | 16.5 | 14.3 | -6.3 | –
Cl.O=C1CCC(c2ccc(Nc3ccccn3)cc2)=NN1 | 17.5 | 40.5 | 16.7 | -25.5 | 0.106 | -27.2 | 22.1 | 37.8 | -15.6 | 6.7 | 13.9 | 22 | 16.1 | -13.7 | –
Cl.O=C1CCC(c2ccc(Nc3ncccn3)cc2)=NN1 | 165 | – | – | – | – | – | – | – | – | – | – | – | – | – | –
CN(c1ccncc1)c1ccc(C2=NNC(=O)CC2)cc1.Cl | 38 | 11 | 1.4 | -4 | > 0.3 | -2.1 | 5.9 | 13.6 | – | – | – | – | – | – | Change of HR (Canis familiaris [4]): 2.7%; Change of CO (Canis familiaris [5]): 8.7%; Change of DBP (Canis familiaris [7]): -10.3%; Change of CF (Canis familiaris [10]): 20%; dP/dt (Canis familiaris [13]): 17.8%; Change of SBP (Canis familiaris [14]): -5.8%
O=C1CCC(c2ccc(-n3ccnc3)cc2)=NN1 [IMAZODAN] | – | 83.8 | 16.1 | -28.3 | 0.046 | -16.9 | 35.5 | 49.3 | -16.5 | 8.1 | 26.3 | 42.2 | 22.3 | -9.6 | Change of CF (Canis familiaris [21]): 13.8%; Change of HR (Canis familiaris [22]): 3.6%; Change of CO (Canis familiaris [23]): 11.2%; Change of DBP (Canis familiaris [24]): -8.1%; Change of SBP (Canis familiaris [25]): -4.8%; dP/dt (Canis familiaris [26]): 10.3%
